In ChEMBL document CHEMBL1151692, “Substituted hippurates and hippurate analogs as substrates and inhibitors of peptidylglycine alpha-hydroxylating monooxygenase (PHM)” (Bioorg Med Chem, 2008):
Where a SMILES comes first, the peptide text is derived from it. [ ]: non-standard residue; d: D form. The star is where a group is joined. Dansyl = CN(C)c1cccc2c(S(=O)(=O)*)cccc12; pGlu = O=C1CC[C@@H](C(=O)O)N1; Boc = CC(C)(C)OC(=O)*; Bz = O=C(c1ccccc1)*; ClAc = O=C(CCl)*

Key:
[1] = target: T1, Peptidylglycine alpha-amidating monooxygenase (Rattus norvegicus) (UniProt P14925); assay: Ratio of Vm(app) to Km(app) for rat recombinant peptidylglycine alpha-amidating monooxygenase relative to hippuric acid
T1 sequence (whole entry): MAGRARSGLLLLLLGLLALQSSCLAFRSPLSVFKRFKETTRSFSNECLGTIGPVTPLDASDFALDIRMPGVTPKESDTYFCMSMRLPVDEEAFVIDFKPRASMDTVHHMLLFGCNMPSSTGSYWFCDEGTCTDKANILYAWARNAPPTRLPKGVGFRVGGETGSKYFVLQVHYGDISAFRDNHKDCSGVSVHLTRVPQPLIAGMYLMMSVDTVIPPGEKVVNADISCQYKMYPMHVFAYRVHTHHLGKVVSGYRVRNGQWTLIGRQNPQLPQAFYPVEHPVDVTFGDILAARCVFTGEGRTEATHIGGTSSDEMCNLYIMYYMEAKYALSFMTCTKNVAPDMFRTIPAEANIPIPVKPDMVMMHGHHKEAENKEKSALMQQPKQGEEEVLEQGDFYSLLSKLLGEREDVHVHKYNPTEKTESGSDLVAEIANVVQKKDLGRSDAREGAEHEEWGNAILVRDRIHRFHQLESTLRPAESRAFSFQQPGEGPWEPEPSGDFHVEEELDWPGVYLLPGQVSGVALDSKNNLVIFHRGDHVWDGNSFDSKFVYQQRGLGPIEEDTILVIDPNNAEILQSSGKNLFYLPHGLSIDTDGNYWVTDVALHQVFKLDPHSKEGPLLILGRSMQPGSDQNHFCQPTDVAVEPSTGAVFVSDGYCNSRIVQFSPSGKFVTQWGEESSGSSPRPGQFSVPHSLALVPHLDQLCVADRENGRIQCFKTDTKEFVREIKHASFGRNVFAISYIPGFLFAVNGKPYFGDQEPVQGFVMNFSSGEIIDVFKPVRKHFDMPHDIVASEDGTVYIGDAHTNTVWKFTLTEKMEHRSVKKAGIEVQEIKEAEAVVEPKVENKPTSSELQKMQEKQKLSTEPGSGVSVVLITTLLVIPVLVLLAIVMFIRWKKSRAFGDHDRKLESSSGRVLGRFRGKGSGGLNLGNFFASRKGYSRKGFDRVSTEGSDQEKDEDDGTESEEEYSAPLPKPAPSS
How it was run: (§1)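 Recombinant rat type A medullary thyroid carcinoma PAM (bifunctional), 15–50 μg, in 100 mM MES/NaOH pH 6.0, 30 mM NaCl, 1% ethanol, 0.001% Triton X-100, 10 μg/mL catalase, 1.0 μM Cu(NO3)2, 5.0 mM ascorbate, ~200 μM O2, 37 °C. Substrate generally 0.3–5.0 KM,app. Initial O2 consumption rates read by oxygen monitor and fit to Michaelis–Menten.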

[2] = target: T1, Peptidylglycine alpha-amidating monooxygenase (Rattus norvegicus); assay: Activity of rat recombinant peptidylglycine alpha-amidating monooxygenase assessed as stimulation of oxygen consumption
[3] = target: T1, Peptidylglycine alpha-amidating monooxygenase (Rattus norvegicus); assay: Ratio of Vm(app) to Km(app) for rat recombinant peptidylglycine alpha-amidating monooxygenase; how it was run: as §1

## O=C(O)CNC(=O)CNC(=O)c1ccccc1 (Bz-Gly-Gly-OH)
[1]
  Activity: 26
[2]
  Vmax(app): 12 s⁻¹
[3]
  Ratio: 1.6 ×10⁵ /M/s

## O=C(O)CNC(=O)/C=C/c1ccco1
[1]
  Activity: 0.45
[2]
  Vmax(app): 3.4 s⁻¹
[3]
  Ratio: 2.8 ×10³ /M/s

## O=C(O)CNC(=O)OCc1ccccc1
[1]
  Activity: 2.4
[2]
  Vmax(app): 8.6 s⁻¹
[3]
  Ratio: 1.5 ×10⁴ /M/s

## O=C(O)CNC(=O)CNC(=O)CNC(=O)c1ccccc1 (Bz-Gly-Gly-Gly-OH)
[1]
  Activity: 4.7
[2]
  Vmax(app): 8.8 s⁻¹
[3]
  Ratio: 2.9 ×10⁴ /M/s

## O=C(O)CNC(=O)c1ccc(C(F)(F)F)cc1
[1]
  Activity: 0.6
[2]
  Vmax(app): 2.8 s⁻¹
[3]
  Ratio: 3.6 ×10³ /M/s

## CCc1ccc(C(=O)NCC(=O)O)cc1
[1]
  Activity: 0.5
[2]
  Vmax(app): 3.6 s⁻¹
[3]
  Ratio: 3.1 ×10³ /M/s

## O=C(O)CNC(=O)Nc1ccccc1
[1]
  Activity: 4.4
[2]
  Vmax(app): 9.7 s⁻¹
[3]
  Ratio: 2.7 ×10⁴ /M/s

## CC(=O)NCC(=O)NCC(=O)O
[1]
  Activity: 1
[2]
  Vmax(app): 8.9 s⁻¹
[3]
  Ratio: 5.9 ×10³ /M/s

## O=C(O)CNC(=O)c1ccc(Cl)cc1
[1]
  Activity: 1.1
[2]
  Vmax(app): 4.1 s⁻¹
[3]
  Ratio: 6.6 ×10³ /M/s

## CC(C)(C)OC(=O)NCC(=O)O
[1]
  Activity: 0.3
[2]
  Vmax(app): 6.3 s⁻¹
[3]
  Ratio: 1.7 ×10³ /M/s

## CC(=O)NCC(=O)O
[1]
  Activity: 0.1

## O=C(O)CNC(=O)c1cccc(Cl)c1
[1]
  Activity: 0.6
[2]
  Vmax(app): 7.8 s⁻¹
[3]
  Ratio: 3.6 ×10³ /M/s

## Nc1ccc(C(=O)NCC(=O)O)cc1
[1]
  Activity: 0.4
[2]
  Vmax(app): 5.6 s⁻¹
[3]
  Ratio: 2.2 ×10³ /M/s

## O=C(O)CNC(=O)c1ccccc1O
[1]
  Activity: 1.1
[2]
  Vmax(app): 4.9 s⁻¹
[3]
  Ratio: 7.1 ×10³ /M/s

## O=C(O)CNC(=O)c1ccccc1I
[1]
  Activity: 0.1
[2]
  Vmax(app): 3.1 s⁻¹
[3]
  Ratio: 9.1 ×10² /M/s

## CC(C)CCC(=O)NCC(=O)O
[1]
  Activity: 3.7
[2]
  Vmax(app): 6.6 s⁻¹
[3]
  Ratio: 2.3 ×10⁴ /M/s

## O=C(O)CNC(=O)C1CC1c1ccccc1 (configuration not stated)
[1]
  Activity: 1.8
[2]
  Vmax(app): 10 s⁻¹
[3]
  Ratio: 1.1 ×10⁴ /M/s

## O=C(O)CNC(=O)[C@@H]1CCC(=O)N1 ([pGlu]-Gly-OH)
[1]
  Activity: 4.8
[2]
  Vmax(app): 9.3 s⁻¹
[3]
  Ratio: 3 ×10⁴ /M/s

## O=C(O)CNC(=O)CNC(=O)c1ccc([N+](=O)[O-])cc1
[1]
  Activity: 12
[2]
  Vmax(app): 8.7 s⁻¹
[3]
  Ratio: 7.6 ×10⁴ /M/s

## O=C(O)CNC(=O)CCc1ccccc1
[1]
  Activity: 1.8
[2]
  Vmax(app): 9.9 s⁻¹
[3]
  Ratio: 1.1 ×10⁴ /M/s

## O=C(O)CNC(=O)c1ccco1
[1]
  Activity: 0.5
[2]
  Vmax(app): 7.5 s⁻¹
[3]
  Ratio: 2.8 ×10³ /M/s

## O=C(O)CNC(=S)Cc1ccccc1
[1]
  Activity: 16
[2]
  Vmax(app): 2.4 s⁻¹
[3]
  Ratio: 1 ×10⁵ /M/s

## COc1ccc(C(=O)NCC(=O)O)cc1
[1]
  Activity: 1
[2]
  Vmax(app): 5.3 s⁻¹
[3]
  Ratio: 6.4 ×10³ /M/s

## O=C(O)CNC(=O)c1ccc(Br)cc1
[1]
  Activity: 0.8
[2]
  Vmax(app): 2.5 s⁻¹
[3]
  Ratio: 4.9 ×10³ /M/s

## CC(C)(C)OC(=O)NCC(=O)NCC(=O)O (Boc-Gly-Gly-OH)
[1]
  Activity: 4
[2]
  Vmax(app): 7.5 s⁻¹
[3]
  Ratio: 2.5 ×10⁴ /M/s

## CC(C)[C@H](NC(=O)[C@H](Cc1ccc(O)cc1)NS(=O)(=O)c1cccc2c(N(C)C)cccc12)C(=O)N[C@H](C)C(=O)O (Dansyl-Tyr-Val-[dA]-OH)
[2]
  Vmax(app): 0.91 s⁻¹
[3]
  Ratio: 3 ×10⁴ /M/s

## O=C(O)CNC(=O)c1cccnc1
[1]
  Activity: 0.7

## O=C(O)CNC(=O)CCCCCc1ccccc1
[1]
  Activity: 32
[2]
  Vmax(app): 11 s⁻¹
[3]
  Ratio: 2 ×10⁵ /M/s

## O=C(O)CNC(=O)c1c(F)cccc1F
[1]
  Activity: 0.04
[2]
  Vmax(app): 4.3 s⁻¹
[3]
  Ratio: 2.3 ×10² /M/s

## O=C(O)CNC(=O)CCCCc1ccccc1
[1]
  Activity: 12
[2]
  Vmax(app): 12 s⁻¹
[3]
  Ratio: 7.6 ×10⁴ /M/s

## O=C(O)CNC(=O)CSc1ccccc1
[1]
  Activity: 4
[2]
  Vmax(app): 4.6 s⁻¹
[3]
  Ratio: 2.5 ×10⁴ /M/s

## Cc1ccccc1C(=O)NCC(=O)O
[1]
  Activity: 0.3
[2]
  Vmax(app): 7.9 s⁻¹
[3]
  Ratio: 1.8 ×10³ /M/s

## CC(C)SCC(=O)NCC(=O)O
[1]
  Activity: 1.3
[2]
  Vmax(app): 1.8 s⁻¹
[3]
  Ratio: 8.2 ×10³ /M/s

## CC(=O)N[C@H](C)C(=O)O
[2]
  Vmax(app): 1.3 s⁻¹
[3]
  Ratio: 0.95 M⁻¹ s⁻¹

## CCCc1ccc(C(=O)NCC(=O)O)cc1
[1]
  Activity: 0.7
[2]
  Vmax(app): 5.1 s⁻¹
[3]
  Ratio: 4.2 ×10³ /M/s

## Cc1ccc(C(=O)NCC(=O)O)cc1
[1]
  Activity: 0.5
[2]
  Vmax(app): 5.7 s⁻¹
[3]
  Ratio: 3.2 ×10³ /M/s

## O=C(O)CNC(=O)CNC(=O)CCl (ClAc-Gly-Gly-OH)
[1]
  Activity: 3.3
[2]
  Vmax(app): 8.9 s⁻¹
[3]
  Ratio: 2.1 ×10⁴ /M/s

## O=C(O)CNC(=S)CCc1ccccc1
[1]
  Activity: 6.8
[2]
  Vmax(app): 1.6 s⁻¹
[3]
  Ratio: 4.2 ×10⁴ /M/s

## O=C(O)CNC(=O)SCc1ccccc1
[1]
  Activity: 1.9
[2]
  Vmax(app): 0.69 s⁻¹
[3]
  Ratio: 1.2 ×10⁴ /M/s

## O=C(O)CNC(=O)c1cccs1
[1]
  Activity: 1
[2]
  Vmax(app): 9.3 s⁻¹
[3]
  Ratio: 6 ×10³ /M/s

## O=C(O)CNC(=O)CCCCCCCc1ccccc1
[1]
  Activity: 12
[2]
  Vmax(app): 8 s⁻¹
[3]
  Ratio: 7.6 ×10⁴ /M/s

## Nc1ccccc1C(=O)NCC(=O)O
[1]
  Activity: 0.5
[2]
  Vmax(app): 4.2 s⁻¹
[3]
  Ratio: 2.9 ×10³ /M/s

## Cc1cccc(C(=O)NCC(=O)O)c1
[1]
  Activity: 0.8
[2]
  Vmax(app): 6.4 s⁻¹
[3]
  Ratio: 4.7 ×10³ /M/s

## O=C(O)CNC(=O)/C=C/c1ccccc1
[1]
  Activity: 5.8
[2]
  Vmax(app): 8.4 s⁻¹
[3]
  Ratio: 3.6 ×10⁴ /M/s

## O=C(O)CNC(=O)c1ccc(O)cc1
[1]
  Activity: 0.6
[2]
  Vmax(app): 5.8 s⁻¹
[3]
  Ratio: 3.5 ×10³ /M/s

## CC(Cc1ccccc1)C(=O)NCC(=O)O (configuration not stated)
[1]
  Activity: 0.69
[2]
  Vmax(app): 18 s⁻¹
[3]
  Ratio: 4.3 ×10³ /M/s

## O=C(O)CNC(=O)CCCc1ccccc1
[1]
  Activity: 11
[2]
  Vmax(app): 11 s⁻¹
[3]
  Ratio: 7 ×10⁴ /M/s

## C[C@@H](NC(=O)c1ccccc1)C(=O)O
[2]
  Vmax(app): 0.27 s⁻¹
[3]
  Ratio: 3.2 M⁻¹ s⁻¹
